According to ChEMBL document CHEMBL1122741, “Substituted 5,6-dihydrofuro[3,2-f]-1,2-benzisoxazole-6-carboxylic acids: high-ceiling diuretics with uricosuric activity” (J Med Chem, 1984):
One block for each compound: values may come before it. The source made the active and inactive calls. The rule behind the calls is not given here.

How the values were obtained:
Mus musculus [1] = test: ED6 (natriuretic potency) is the oral dose(mg/kg) required to produce an excretion of 6 milliequivalents of Na+per kilogram during 0-4 hr in male mice (Highest dose tested was 50 mg/kg); type: functional
How it was run: (§1)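 Male mice, 16-30 g, fed ad libitum beforehand. Compound in 0.2% hydroxypropylmethylcellulose given po at 10 mL/kg, then 0.9% saline po at 3% of body weight. Five mice pooled per metabolism cage, four cages per dose. Combined urine collected 0-4 h and assayed for Na+, K+, Cl-, uric acid as mequiv/kg per cage. ED6 from regression of Na+ against log dose.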

Rattus norvegicus [2] = test: ED2(natriuretic potency) is the oral dose(mg/kg) required to produce an excretion of 2 milliequivalents of Na+per kilogram during 0-4 hr in female rats (Highest dose tested was 100 mg/kg); Inactive; type: functional, organism-based; design: dose 100 mg/kg
How it was run: (§2)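 Female Sprague-Dawley rats, 175-225 g, on sucrose and water for 18 h, given 5 mg DOCA sc 2 h before dosing. Compound in 0.2% methylcellulose given by gavage at 2 mL/kg, then a 30 mL/kg load of 0.34% NaCl/0.69% KCl. Individual metabolism cages, urine collected 0-4 h for Na+, K+, Cl-. Two-stage two-dose screen at 2 rats/dose, then at least four doses at 4 rats/dose. ED2 taken from regression of Na+ excretion against log dose.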

Mus musculus [3] = test: ED6 (natriuretic potency) is the oral dose(mg/kg) required to produce an excretion of 6 milliequivalents of Na+per kilogram during 0-4 hr in male mice (Highest dose tested was 50 mg/kg); Inactive; type: functional, organism-based; design: dose 50 mg/kg; how it was run: as §1
Canis familiaris [4] = test: Na+ excretion mequiv /kg in conscious female dogs administered perorally during 0-6 hr; type: ADME, organism-based, Canis lupus familiaris; conditions: dog, in vivo, po
How it was run: (§3)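 Conscious female dogs dosed at 3 mg/kg po, except one reference at 10 mg/kg, one dose per dog. Urine collected to 6 h and centrifuged; heparinized venous plasma taken at each collection. Na+ and urate measured by standard methods, mean ± SEM over 0-6 h. Compared with vehicle by ANOVA/Duncan's test or unpaired t test.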

Mus musculus [5] = test: Na+ excretion mequiv /kg in saline-loaded mice administered at a dose 10 […] perorally; type: ADME, organism-based; conditions: in vivo, po
How it was run: (§4)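 Saline-loaded male mice, 16-30 g. Compound po in 0.2% hydroxypropylmethylcellulose at 10 mL/kg, vehicle alone for controls, followed by 0.9% saline po at 3% of body weight. Doses were 0.3-250 mg/kg po. Five mice per metabolism cage, four cages per dose, pooled urine collected for 4 h. Na+ reported as mean ± SEM mequiv/kg; ANOVA with Duncan's test or unpaired t test against control.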

Canis familiaris [6] = organism: Canis familiaris; test: Urate excreted in female dogs during 0-6 hr; type: ADME, organism-based, Canis lupus familiaris; conditions: dog, in vivo; how it was run: as §3
Mus musculus [7] = test: Na+ excretion mequiv /kg in saline-loaded mice administered at a dose 2 […] perorally; type: ADME, organism-based; conditions: in vivo, po; how it was run: as §4
Mus musculus [8] = test: Na+ excretion mequiv /kg in saline-loaded mice administered at a dose 50 […] perorally; type: ADME, organism-based; conditions: in vivo, po; how it was run: as §4
[9] = Urate excreted in 6 Cebus monkey''s during 0-6 hr; type: ADME; conditions: in vivo
How it was run: (§5)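 Male and female Cebus monkeys, 4-6 per group, fasted for 6 h after dosing, water ad libitum. 20 mg/kg in 0.2% hydroxypropylmethylcellulose at 1.0 mL/kg by nasogastric tube, then water load of 5% body weight. Urine collected in metabolism pans at 2, 6 and 24 h and assayed for uric acid. Urate in mg/kg over 0-6 h, mean ± SEM.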

Rattus norvegicus [10] = test: ED2(natriuretic potency) is the oral dose(mg/kg) required to produce an excretion of 2 milliequivalents of Na+per kilogram during 0-4 hr in female rats (Highest dose tested was 100 mg/kg); type: functional; how it was run: as §2
Canis familiaris [11] = organism: Canis familiaris; test: urate excreted in female dogs during 0-6 hr; type: ADME, organism-based, Canis lupus familiaris; conditions: dog, in vivo; how it was run: as §3
[12] = urate excreted in 4 Cebus monkey''s during 0-6 hr; type: ADME; conditions: in vivo; how it was run: as §5
Canis familiaris [13] = test: ED5(natriuretic potency) is the oral dose(mg/kg) required to produce an excretion of 5 milliequivalents of Na+per kilogram during 0-6 hr in female dogs (Highest dose tested was 30 mg/kg); type: functional, Canis lupus familiaris
How it was run: (§6)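 Female dogs, conscious, one oral dose per dog per experiment. Urine collected and centrifuged; venous plasma drawn at each collection time. Samples assayed for Na+, K+, Cl-, urate and glucose by standard methods. Cumulative Na+ output expressed as mequiv/kg over 6 h, at least two dogs/dose. ED5 read from regression of Na+ excretion against log dose.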

Mus musculus [14] = test: Na+ excretion mequiv[…] in saline-loaded mice administered at a dose 10 […] perorally* -significantly different from control(p<0.05) and Duncan's test; type: ADME, organism-based; conditions: in vivo, po; how it was run: as §4
Mus musculus [15] = test: Na+ excretion mequiv[…] in saline-loaded mice administered at a dose 10 […] perorally; type: ADME, organism-based; conditions: in vivo, po; how it was run: as §4
Mus musculus [16] = test: Na+ excretion mequiv/kg in saline-loaded mice administered at a dose 2 […] perorally; type: ADME, organism-based; conditions: in vivo, po; how it was run: as §4
Canis familiaris [17] = test: ED5(natriuretic potency) is the oral dose(mg/kg) required to produce an excretion of 5 milliequivalents of Na+per kilogram during 0-6 hr in female dogs (Highest dose tested was 30 mg/kg); Inactive; type: functional, organism-based; design: dose 30 mg/kg; conditions: Canis lupus familiaris; how it was run: as §6
Canis familiaris [18] = test: Na+ excretion mequiv /kg in 6 conscious female dogs administered perorally during 0-6 hr; type: ADME, organism-based, Canis lupus familiaris; conditions: dog, in vivo, po; how it was run: as §3

Structure (SMILES): NC(=O)C1Cc2cc3c(-c4ccccc4F)noc3c(Cl)c2O1 (stereo not drawn)
ED6 (Mus musculus [1]): 39 mg/kg | ED2 (Rattus norvegicus [2]): inactive

Structure (SMILES): N#CC1Cc2cc3c(-c4ccccc4F)noc3c(Cl)c2O1 (stereo not drawn)
ED2 (Rattus norvegicus [2]): inactive | ED6 (Mus musculus [3]): inactive

Na+ excretion (Canis familiaris [4]): 0.62 m equiv kg-1 | Na+ excretion (Mus musculus [5]): 3.2 m equiv kg-1 | Excretion (Canis familiaris [6]): 1.25 mg/kg | Na+ excretion (Mus musculus [7]): 2.8 m equiv kg-1 | Na+ excretion (Mus musculus [8]): 3.5 m equiv kg-1 | Excretion [9]: 8.32 mg/kg
Structure (SMILES): O=C(O)C1Cc2cc3c(-c4ccccc4F)noc3c(Cl)c2O1 (stereo in doubt; 30) [listing 1 of 2 here]

Excretion (Canis familiaris [11]): 0.7 mg/kg | Na+ excretion (Canis familiaris [4]): 5.23 m equiv kg-1 | Na+ excretion (Mus musculus [5]): 7.9 m equiv kg-1 | Excretion [12]: 4.03 mg/kg | Na+ excretion (Mus musculus [7]): 3.7 m equiv kg-1 | Na+ excretion (Mus musculus [8]): 11.5 m equiv kg-1
Structure (SMILES): NS(=O)(=O)c1cc(C(=O)O)c(NCc2ccco2)cc1Cl [FUROSEMIDE]
ED2 (Rattus norvegicus [10]): 9.5 mg/kg | ED6 (Mus musculus [1]): 5 mg/kg | ED5 (Canis familiaris [13]): 3.5 mg/kg

Na+ excretion (Mus musculus [14]): 5.9 mequiv/kg | Na+ excretion (Mus musculus [15]): 3.2 mequiv/kg | Na+ excretion (Mus musculus [16]): 2.9 mequiv/kg
Structure (SMILES): C=C(CC)C(=O)c1ccc(OCC(=O)O)c(Cl)c1Cl [ETHACRYNIC ACID]

Structure (SMILES): O=C(O)C1Cc2cc3c(-c4ccccc4F)noc3c(Cl)c2O1 (stereo in doubt; 30) [listing 2 of 2 here]
ED5 (Canis familiaris [17]): inactive | ED6 (Mus musculus [3]): inactive

Excretion (Canis familiaris [11]): 0.82 mg/kg | Na+ excretion (Mus musculus [5]): 8.2 m equiv kg-1 | Excretion [12]: 7.08 mg/kg | Na+ excretion (Mus musculus [7]): 4.2 m equiv kg-1 | Na+ excretion (Mus musculus [8]): 11.9 m equiv kg-1 | Na+ excretion (Canis familiaris [18]): 8.18 m equiv kg-1
Structure (SMILES): O=C(O)C1Cc2cc3c(-c4ccccc4F)noc3c(Cl)c2O1 (stereo in doubt; 15k)
ED2 (Rattus norvegicus [10]): 40 mg/kg | ED6 (Mus musculus [1]; 50 mg/kg): 4.2 mg/kg | ED5 (Canis familiaris [13]; 30 mg/kg): 0.6 mg/kg

Structure (SMILES): Cc1c2c(cc3c(-c4ccccc4F)noc13)CC(C(=O)O)O2 (stereo not drawn)
ED2 (Rattus norvegicus [10]): >100 mg/kg | ED6 (Mus musculus [1]): 7.25 mg/kg | ED5 (Canis familiaris [13]): 0.79 mg/kg

Structure (SMILES): O=C(O)C1Cc2cc3c(-c4ccc(F)cc4)noc3c(Cl)c2O1 (stereo not drawn)
ED2 (Rattus norvegicus [10]): 7.3 mg/kg | ED6 (Mus musculus [1]): 66 mg/kg

Structure (SMILES): O=C(O)C1Cc2cc3c(-c4ccccc4)noc3c(Cl)c2O1 (stereo not drawn)
ED2 (Rattus norvegicus [10]): 27.3 mg/kg | ED6 (Mus musculus [1]): 55 mg/kg | ED5 (Canis familiaris [13]): 13.5 mg/kg

Structure (SMILES): OCC1Cc2cc3c(-c4ccccc4F)noc3c(Cl)c2O1 (stereo not drawn)
ED6 (Mus musculus [1]): 30 mg/kg | ED2 (Rattus norvegicus [2]): inactive | ED5 (Canis familiaris [13]): 21 mg/kg

Structure (SMILES): Cc1ccccc1-c1noc2c(Cl)c3c(cc12)CC(C(=O)O)O3 (stereo not drawn)
ED2 (Rattus norvegicus [10]): 14.3 mg/kg | ED6 (Mus musculus [1]): 8.4 mg/kg

Structure (SMILES): Cc1noc2c(Cl)c3c(cc12)CC(C(=O)O)O3 (stereo not drawn)
ED2 (Rattus norvegicus [10]): 40 mg/kg | ED6 (Mus musculus [3]): inactive
